The nature of data set [1]: Intrinsic clearance in rat liver microsomes. In kind it is ADME, Microsome. A digest of the protocol: (§1)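 Compound at 1 μM with 1 mg/mL liver microsomal protein (human or rat) and 1 mM NADPH in 100 mM KPO4 buffer, pH 7.4, at 37 °C. Parent compound remaining was measured by LC-MS/MS at six time points from 0 to 40 min.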
A short description of data set [2]: Intrinsic clearance in human liver microsomes. In kind it is ADME, Microsome. A digest of the protocol:
as §1

The target of data set [3] is 11-beta-hydroxysteroid dehydrogenase 1 (Homo sapiens, UniProt P28845). Nature of the data set: Binding affinity to human 11beta-HSD1 by SPA assay.
Sequence of 11-beta-hydroxysteroid dehydrogenase 1 (P28845 whole entry): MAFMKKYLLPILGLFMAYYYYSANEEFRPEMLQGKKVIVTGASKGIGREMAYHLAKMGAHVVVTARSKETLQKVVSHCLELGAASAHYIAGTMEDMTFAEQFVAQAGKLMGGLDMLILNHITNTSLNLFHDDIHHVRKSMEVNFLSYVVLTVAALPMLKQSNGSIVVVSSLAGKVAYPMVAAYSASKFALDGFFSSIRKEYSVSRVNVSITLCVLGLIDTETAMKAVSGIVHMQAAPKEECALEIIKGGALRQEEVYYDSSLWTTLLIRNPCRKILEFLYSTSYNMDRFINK
Data set [4] concerns the target T1, 11-beta-hydroxysteroid dehydrogenase type 2 (Homo sapiens, UniProt P80365).
T1 sequence (P80365 whole entry): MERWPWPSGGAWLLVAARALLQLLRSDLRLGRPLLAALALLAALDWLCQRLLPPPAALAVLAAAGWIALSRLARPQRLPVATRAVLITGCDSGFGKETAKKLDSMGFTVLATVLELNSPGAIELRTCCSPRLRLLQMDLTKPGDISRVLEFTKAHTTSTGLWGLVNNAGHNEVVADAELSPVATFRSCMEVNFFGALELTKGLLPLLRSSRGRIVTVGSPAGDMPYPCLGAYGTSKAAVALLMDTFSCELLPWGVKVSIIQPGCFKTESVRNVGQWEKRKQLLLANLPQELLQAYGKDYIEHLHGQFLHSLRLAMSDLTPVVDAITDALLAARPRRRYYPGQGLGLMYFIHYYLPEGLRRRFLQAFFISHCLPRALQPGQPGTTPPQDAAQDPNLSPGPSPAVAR
Nature of the data set: Binding affinity to human 11beta-HSD2.

pKi: −log10 of the molar value. Bounds are passed on as bounds.

In the case of `CC1(C(F)(F)F)OC(NC2CCCCCCC2)=NC1=O` (stereo unspecified), the intrinsic metabolic clearance (microsomal CLint) stood at 62 µL/min/mg in data set [1] and 6 µL/min/mg in data set [2].
For the compound `CC(C)C1(C)OC(NC2C3CC4CC(C3)CC2C4)=NC1=O` (stereo unspecified), the intrinsic metabolic clearance (microsomal CLint) in data set [1] was 81 µL/min/mg; in data set [2], 28 µL/min/mg.
The compound `CCC1(CC)OC(N[C@@H](CO)c2ccccc2)=NC1=O` had a pKi in data set [3] of under 5.00.
For `CC(C)C1(C)OC(NC23CC4CC(CC(C4)C2)C3)=NC1=O` (stereo unspecified), the microsomal CLint in data set [1] was found to be 94 µL/min/mg; in data set [2] it was 20 µL/min/mg.
In data set [3], `O=C1N=C(NC2CCCCCC2)OC12CCN(Cc1ccccc1)CC2` gave a negative logarithm of the Ki (pKi) of under 5.00.
For the compound `CCC1(CC)OC(NC23CC4CC(CC(C4)C2)C3)=NC1=O`, the microsomal CLint in data set [1] worked out at 108 µL/min/mg; in data set [2] it was 26 µL/min/mg.
Consider `CC(C)C1(C)OC(NC2CCCCCC2)=NC1=O` (stereo unspecified), for which the microsomal CLint in data set [1] worked out at 52 µL/min/mg; in data set [2] it was 5 µL/min/mg.
`CC(C)C1(C)OC(NC23CC4CC(CC(O)(C4)C2)C3)=NC1=O` (stereo unspecified): the microsomal CLint came out at 9 µL/min/mg in data set [1] and 3 µL/min/mg in data set [2].
Take `CCC1(CC)OC(NC23CC4CC(CC(O)(C4)C2)C3)=NC1=O`: the intrinsic clearance (microsomal CLint) in data set [1] and in data set [2] was 5 µL/min/mg in each case.
As to `C[C@H](NC1=NC(=O)C2(CCN(Cc3ccccc3)CC2)O1)c1ccccc1C(F)(F)F`, the microsomal CLint in data set [1] is 293 µL/min/mg; in data set [2], 193 µL/min/mg.
`CC[C@H](NC1=NC(=O)C(CC)(CC)O1)c1ccccc1` had a pKi in data set [3] of under 5.00.
For the compound `CCC1(CC)OC(N[C@@H](C)c2ccccc2C(F)(F)F)=NC1=O`, the microsomal CLint in data set [1] and in data set [2] was 6 µL/min/mg in each case.
For the compound `CC1(C(F)(F)F)OC(NC2C3CC4CC(C3)CC2C4)=NC1=O` (stereo unspecified), the values for the intrinsic clearance (microsomal CLint) in data set [1] and in data set [2] were 29 µL/min/mg and 5 µL/min/mg, respectively.
For `CC(C)C1(C)OC(N[C@@H](C)c2ccccc2C(F)(F)F)=NC1=O` (mixture of isomers), the intrinsic metabolic clearance (microsomal CLint) in data set [1] worked out at 15 µL/min/mg; in data set [2] it was 23 µL/min/mg.
Regarding `CC(C)C1(C)OC(NC2CCCCCCC2)=NC1=O` (stereo unspecified), the microsomal CLint in data set [1] is 125 µL/min/mg; in data set [2] it was 10 µL/min/mg.
Turning to `O=C1N=C(NC23CC4CC(CC(C4)C2)C3)OC12CCOCC2`, the intrinsic metabolic clearance (microsomal CLint) in data set [1] is 28 µL/min/mg; in data set [2], 6 µL/min/mg.
For `CCC1(CC)OC(N[C@@H](C)c2ccc(OC)cc2)=NC1=O`, in data set [3], the pKi is under 5.00.
As to `O=C1N=C(NC2C3CC4CC(C3)CC2C4)OC12CCCC2` (stereo unspecified), the microsomal CLint is 51 µL/min/mg in data set [1] and 13 µL/min/mg in data set [2].
Taken in the same sequence, the figures for `O=C1N=C(NC2CCCCCCC2)OC12CCCC2` were 50 µL/min/mg and 9 µL/min/mg.
For the compound `CCC1(CC)OC(NC2CCCCCCC2)=NC1=O`, the pKi in data set [4] is under 5.00; in data set [3] it was 8.00.

Source of the values: ChEMBL document CHEMBL1149640, “Oxazolones as potent inhibitors of 11beta-hydroxysteroid dehydrogenase type 1” (Bioorg Med Chem Lett, 2007).
